Laboratory results published in publication PMC7564327 (Acta Pharmaceutica Sinica. B, 2020).

Assays:
hOAT1 = target: T1, hOAT1 (Homo sapiens, UniProt Q4U2R8); test: Inhibition of 14C-PAH uptake in MDCK-hOAT1 cells; type: in vitro ADME; conditions: for inhibition of the activity of hOAT1: 100 μmol/L IPT, ISP, 100 μg/mL AD extract, substrate 14C-PAH
T1 sequence (Q4U2R8 1-563): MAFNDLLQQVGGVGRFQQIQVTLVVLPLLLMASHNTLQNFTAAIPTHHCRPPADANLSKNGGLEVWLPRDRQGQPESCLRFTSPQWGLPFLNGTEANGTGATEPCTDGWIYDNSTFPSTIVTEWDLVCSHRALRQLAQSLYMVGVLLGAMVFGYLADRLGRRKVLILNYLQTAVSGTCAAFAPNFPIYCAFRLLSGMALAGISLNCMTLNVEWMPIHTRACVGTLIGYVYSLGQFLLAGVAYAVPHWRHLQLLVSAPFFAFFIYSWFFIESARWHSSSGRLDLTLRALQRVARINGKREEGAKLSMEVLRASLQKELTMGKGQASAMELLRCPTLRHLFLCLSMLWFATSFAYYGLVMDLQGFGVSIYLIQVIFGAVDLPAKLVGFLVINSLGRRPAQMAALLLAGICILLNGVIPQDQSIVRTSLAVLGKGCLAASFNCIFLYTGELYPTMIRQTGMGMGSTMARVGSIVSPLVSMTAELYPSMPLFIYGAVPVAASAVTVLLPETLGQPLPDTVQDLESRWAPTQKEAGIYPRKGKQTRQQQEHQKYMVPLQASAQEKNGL
Procedure, shortened: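 Test compounds were made as DMSO stocks (20 mmol/L, or 10 mg/mL for extract) and diluted in PBS to a final DMSO below 0.5%. Cells were exposed at 37 °C to probe plus or minus test compound. The probe was 5 μmol/L ¹⁴C-PAH for 5 min (hOAT1) or 50 nmol/L ³H-estrone sulfate for 2 min (hOAT3, hOATP2B1). Screens used 100 μmol/L (extract 100 mg/L); IC50 came from varied concentrations. Cells were then given three cold DPBS washes, lysed in 0.1 mol/L NaOH and read by scintillation counting. Data are mean ± SD, n = 3.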

hOATP1B1 = target: T2, hOATP1B1 (Homo sapiens, UniProt Q9Y6L6); test: Inhibition of 3H-ES uptake in HEK293-hOATP1B1 cells; type: in vitro ADME; conditions: 100 μmol/L IPT, ISP; 100 μg/mL AD extract; substrate 3H-ES
T2 sequence (Q9Y6L6 1-691): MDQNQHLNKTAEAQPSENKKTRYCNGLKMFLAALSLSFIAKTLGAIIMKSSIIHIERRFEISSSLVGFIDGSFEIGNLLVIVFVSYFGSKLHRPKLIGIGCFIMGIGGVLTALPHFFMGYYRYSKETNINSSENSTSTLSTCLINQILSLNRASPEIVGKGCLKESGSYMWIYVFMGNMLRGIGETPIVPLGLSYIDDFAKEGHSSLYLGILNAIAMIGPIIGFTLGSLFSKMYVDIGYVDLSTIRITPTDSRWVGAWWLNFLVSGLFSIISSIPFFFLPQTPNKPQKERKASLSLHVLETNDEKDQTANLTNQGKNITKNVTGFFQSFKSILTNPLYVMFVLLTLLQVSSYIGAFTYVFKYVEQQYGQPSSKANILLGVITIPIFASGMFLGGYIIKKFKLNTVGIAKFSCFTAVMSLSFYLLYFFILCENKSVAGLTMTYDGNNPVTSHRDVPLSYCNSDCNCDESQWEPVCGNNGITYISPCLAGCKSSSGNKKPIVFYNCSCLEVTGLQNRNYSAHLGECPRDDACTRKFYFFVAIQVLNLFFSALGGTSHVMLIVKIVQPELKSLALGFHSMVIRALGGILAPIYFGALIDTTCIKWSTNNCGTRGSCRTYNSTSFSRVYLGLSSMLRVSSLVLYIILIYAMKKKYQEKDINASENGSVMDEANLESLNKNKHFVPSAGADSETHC
Procedure, shortened: (§1)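 HEK293 cells stably overexpressing the human transporter, grown in DMEM with 10% FBS and penicillin/streptomycin at 5% CO₂, then seeded in 24-well plates and used at confluence. Cells incubated at 37 °C for 2 min with 50 nmol/L ³H-estrone sulfate, with or without test compound or extract; final DMSO below 0.5%. Stopped by three cold DPBS washes, lysed in 0.1 mol/L NaOH, and counted by liquid scintillation (DPM).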

hOATP1B3 = target: T3, hOATP1B3 (Homo sapiens, UniProt Q9NPD5); test: Inhibition of 3H-ES uptake in HEK293-hOATP1B3 cells; type: in vitro ADME; conditions: 100 μmol/L IPT, ISP; 100 μg/mL AD extract; substrate 3H-ES
T3 sequence (Q9NPD5 1-702): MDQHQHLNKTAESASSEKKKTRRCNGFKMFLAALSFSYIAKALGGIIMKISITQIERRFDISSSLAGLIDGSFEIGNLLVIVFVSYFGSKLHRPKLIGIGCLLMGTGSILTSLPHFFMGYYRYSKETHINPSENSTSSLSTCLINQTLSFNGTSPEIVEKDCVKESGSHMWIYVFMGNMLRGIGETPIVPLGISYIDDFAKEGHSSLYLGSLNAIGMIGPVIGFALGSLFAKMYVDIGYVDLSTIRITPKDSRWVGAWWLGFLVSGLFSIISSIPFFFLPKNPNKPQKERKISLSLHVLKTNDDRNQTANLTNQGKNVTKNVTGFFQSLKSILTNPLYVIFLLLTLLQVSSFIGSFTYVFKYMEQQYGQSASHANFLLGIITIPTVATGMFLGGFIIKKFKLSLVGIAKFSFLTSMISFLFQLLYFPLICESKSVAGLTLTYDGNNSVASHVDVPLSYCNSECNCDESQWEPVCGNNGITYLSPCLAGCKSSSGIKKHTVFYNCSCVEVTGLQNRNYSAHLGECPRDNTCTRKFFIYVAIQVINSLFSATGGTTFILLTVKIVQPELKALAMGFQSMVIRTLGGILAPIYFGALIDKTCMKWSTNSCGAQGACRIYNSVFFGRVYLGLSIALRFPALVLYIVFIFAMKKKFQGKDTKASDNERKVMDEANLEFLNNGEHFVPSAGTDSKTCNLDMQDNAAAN
Procedure, shortened: as §1

mOatp1b2 = test: qRT-PCR of mOatp1b2 mRNA in liver of treated mice; type: in vivo; conditions: mice given 20 mg/kg TDE with 20 mg/kg IPT, ISP or 200 mg/kg AD extract, 4 h
[1] = Tissue distribution of TDE in mice; conditions: oral 20 mg/kg TDE with 20 mg/kg IPT, 20 mg/kg ISP or 200 mg/kg AD extract, 1, 2 and 4 h; for accumulation of TDE in kidney vs TDE alone / accumulation of TDE in liver vs TDE alone: P < 0.05

| Structure (SMILES) | IC50 (hOAT1) | inhibition of the activity of hOAT1 (hOAT1) | inhibition to hOATP1B1 (hOATP1B1) | inhibition to hOATP1B3 (hOATP1B3) | mRNA level of mOatp1b2 decreased to, compared to TDE alone (mOatp1b2) | concentration of TDE in blood vs TDE alone [1] | concentration of TDE in brain vs TDE alone [1] | accumulation of TDE in kidney vs TDE alone [1] | accumulation of TDE in liver vs TDE alone [1] |
| --- | --- | --- | --- | --- | --- | --- | --- | --- | --- |
| CC(C)=CCOc1c2occc2cc2ccc(=O)oc12 [IPT, imperatorin] | 31.7 µM | significantly inhibited | weak or no inhibition | weak or no inhibition | 61% | significantly enhanced | significantly enhanced | significantly decreased | significantly decreased |
| CC(C)=CCOc1c2ccoc2cc2oc(=O)ccc12 [ISP, isoimperatorin] | 26.8 µM | significantly inhibited | weak or no inhibition | weak or no inhibition | 50% | significantly enhanced | significantly enhanced | significantly decreased | significantly decreased |
